Tested on: Poliovirus 1
Assay: Antiviral activity against Poliovirus type 1 Sabin strain infected in african green monkey Vero 76 cells assessed as reduction in plaque number after 2 days by plaque reduction assay
Type: functional, organism-based
Conditions: Enterovirus C, 48 h

Compound	EC50 [µM]
FC(F)(F)c1ccc2c(c1)nc(CC1CCCC1)n2C[C@@H]1CCCN2CCCC[C@H]12	> 100
c1ccc2[nH]c(CC3CCCC3)nc2c1	> 100
O=c1cnn([C@@H]2O[C@H](CO)[C@@H](O)[C@H]2O)c(=O)[nH]1 [6-AZAURIDINE]	> 100
COc1c(C)c2c(c(O)c1C/C=C(\C)CCC(=O)O)C(=O)OC2 [MYCOPHENOLIC ACID]	> 100
NC(=O)c1ncn([C@@H]2O[C@H](CO)[C@@H](O)[C@H]2O)n1 [RIBAVIRIN]	> 100

Tested on: Yellow fever virus
Assay: Antiviral activity against Yellow fever virus infected in BHK21 cells assessed as inhibition of virus-induced cytopathogenicity after 3 to 4 days by MTT assay
Type: functional, organism-based
Conditions: BHK-21

Compound	EC50 [µM]
FC(F)(F)c1ccc2c(c1)nc(CC1CCCC1)n2C[C@@H]1CCCN2CCCC[C@H]12	> 100
c1ccc2[nH]c(CC3CCCC3)nc2c1	> 100
O=c1cnn([C@@H]2O[C@H](CO)[C@@H](O)[C@H]2O)c(=O)[nH]1 [6-AZAURIDINE]	> 100
COc1c(C)c2c(c(O)c1C/C=C(\C)CCC(=O)O)C(=O)OC2 [MYCOPHENOLIC ACID]	> 100
NC(=O)c1ncn([C@@H]2O[C@H](CO)[C@@H](O)[C@H]2O)n1 [RIBAVIRIN]	> 100

Tested on: Human immunodeficiency virus 1
Assay: Antiviral activity against HIV1 infected in human MT4 cells assessed as inhibition of virus-induced cytopathogenicity after 4 days by MTT assay
Type: functional, organism-based
Conditions: Human immunodeficiency virus 1, MT4, 96 h
Method in brief: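 MT-4 cells (1 × 10^4/well in RPMI) were infected acutely with HIV-1 IIIB, 100 CCID50 (m.o.i. 0.01), with serial dilutions from 100 µM, 1:5. After 4 days at 37 °C, protection from virus-induced cytopathogenicity was read by MTT. EC50 came from linear regression against untreated controls.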

Compound	EC50 [µM]
FC(F)(F)c1ccc2c(c1)nc(CC1CCCC1)n2C[C@@H]1CCCN2CCCC[C@H]12	> 100
c1ccc2[nH]c(CC3CCCC3)nc2c1	> 100

Tested on: not listed separately
Assay: Selectivity index, ratio of CC50 for african green monkey Vero 76 cells to EC50 for Coxsackievirus B5
Type: toxicity, cell-based
Conditions: read-out: Ratio CC50/EC50
Method in brief: (§1)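 Mock-infected Vero-76 cells were tested in parallel on the same 24-well plates as the plaque assays (seeding 4 × 10^5 cells/mL, D-MEM with FBS), with serial compound dilutions at 37 °C, 5% CO2. Viability was read after 48–96 h by crystal violet staining. CC50 by linear regression; selectivity index = Vero-76 CC50/EC50 for CVB-5 or RSV.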

Compound	selectivity ratio
FC(F)(F)c1ccc2c(c1)nc(CC1CCCC1)n2C[C@@H]1CCCN2CCCC[C@H]12	> 9.09
c1ccc2[nH]c(CC3CCCC3)nc2c1	> 4.76

Tested on: Coxsackievirus B5
Assay: Antiviral activity against Coxsackievirus B5 infected in african green monkey Vero 76 cells assessed as reduction in plaque number after 3 days by plaque reduction assay
Type: functional, organism-based
Conditions: Enterovirus B, 72 h

Compound	EC50 [µM]
FC(F)(F)c1ccc2c(c1)nc(CC1CCCC1)n2C[C@@H]1CCCN2CCCC[C@H]12	11
c1ccc2[nH]c(CC3CCCC3)nc2c1	21
O=c1cnn([C@@H]2O[C@H](CO)[C@@H](O)[C@H]2O)c(=O)[nH]1 [6-AZAURIDINE]	> 100
COc1c(C)c2c(c(O)c1C/C=C(\C)CCC(=O)O)C(=O)OC2 [MYCOPHENOLIC ACID]	> 100
NC(=O)c1ncn([C@@H]2O[C@H](CO)[C@@H](O)[C@H]2O)n1 [RIBAVIRIN]	> 100

Tested on: Bovine viral diarrhea virus 1
Assay: Antiviral activity against Bovine viral diarrhea virus infected in MDBK cells assessed as inhibition of virus-induced cytopathogenicity after 3 to 4 days by MTT assay
Type: functional, organism-based
Conditions: Bovine viral diarrhea virus isolates and strains

Compound	EC50 [µM]
FC(F)(F)c1ccc2c(c1)nc(CC1CCCC1)n2C[C@@H]1CCCN2CCCC[C@H]12	> 100
c1ccc2[nH]c(CC3CCCC3)nc2c1	> 100
O=c1cnn([C@@H]2O[C@H](CO)[C@@H](O)[C@H]2O)c(=O)[nH]1 [6-AZAURIDINE]	> 100
COc1c(C)c2c(c(O)c1C/C=C(\C)CCC(=O)O)C(=O)OC2 [MYCOPHENOLIC ACID]	> 100
NC(=O)c1ncn([C@@H]2O[C@H](CO)[C@@H](O)[C@H]2O)n1 [RIBAVIRIN]	8

Tested on: not listed separately
Assay: Cytotoxicity against mock-infected MDBK cells after 48 to 96 hrs by MTT assay
Type: cell-based, Bos taurus
Conditions: cattle
Method in brief: (§2)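 Mock-infected MDBK (6 × 10^5 cells/mL; MEM-E, 10% horse serum, 1 mM pyruvate) or BHK (1 × 10^6 cells/mL; MEM-E, 10% FBS) cells were incubated at 37 °C, 5% CO2 with serial dilutions from 100 µM, 1:5. Viability by MTT after 48–96 h. CC50 from linear regression against untreated controls.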

Compound	CC50 [µM]
FC(F)(F)c1ccc2c(c1)nc(CC1CCCC1)n2C[C@@H]1CCCN2CCCC[C@H]12	35
c1ccc2[nH]c(CC3CCCC3)nc2c1	> 100
O=c1cnn([C@@H]2O[C@H](CO)[C@@H](O)[C@H]2O)c(=O)[nH]1 [6-AZAURIDINE]	> 100
NC(=O)c1ncn([C@@H]2O[C@H](CO)[C@@H](O)[C@H]2O)n1 [RIBAVIRIN]	> 100

Tested on: Vaccinia virus
Assay: Antiviral activity against Vaccinia Virus infected in african green monkey Vero 76 cells assessed as reduction in plaque number after 3 days by plaque reduction assay
Type: functional, organism-based
Conditions: Orthopoxvirus vaccinia, 72 h

Compound	EC50 [µM]
FC(F)(F)c1ccc2c(c1)nc(CC1CCCC1)n2C[C@@H]1CCCN2CCCC[C@H]12	> 100
c1ccc2[nH]c(CC3CCCC3)nc2c1	> 100
COc1c(C)c2c(c(O)c1C/C=C(\C)CCC(=O)O)C(=O)OC2 [MYCOPHENOLIC ACID]	2
NC(=O)c1ncn([C@@H]2O[C@H](CO)[C@@H](O)[C@H]2O)n1 [RIBAVIRIN]	> 100

Tested on: Reovirus sp.
Assay: Antiviral activity against Reovirus type-1 infected in BHK21 cells assessed as inhibition of virus-induced cytopathogenicity after 3 to 4 days by MTT assay
Type: functional, organism-based
Conditions: BHK-21

Compound	EC50 [µM]
FC(F)(F)c1ccc2c(c1)nc(CC1CCCC1)n2C[C@@H]1CCCN2CCCC[C@H]12	> 100
c1ccc2[nH]c(CC3CCCC3)nc2c1	> 100
O=c1cnn([C@@H]2O[C@H](CO)[C@@H](O)[C@H]2O)c(=O)[nH]1 [6-AZAURIDINE]	> 100
COc1c(C)c2c(c(O)c1C/C=C(\C)CCC(=O)O)C(=O)OC2 [MYCOPHENOLIC ACID]	> 100
NC(=O)c1ncn([C@@H]2O[C@H](CO)[C@@H](O)[C@H]2O)n1 [RIBAVIRIN]	> 100

Tested on: Human alphaherpesvirus 1
Assay: Antiviral activity against HSV1 infected in african green monkey Vero 76 cells assessed as reduction in plaque number after 3 days by plaque reduction assay
Type: functional, organism-based
Conditions: Human alphaherpesvirus 1, Vero, 72 h

Compound	EC50 [µM]
FC(F)(F)c1ccc2c(c1)nc(CC1CCCC1)n2C[C@@H]1CCCN2CCCC[C@H]12	> 100
c1ccc2[nH]c(CC3CCCC3)nc2c1	> 100
O=c1cnn([C@@H]2O[C@H](CO)[C@@H](O)[C@H]2O)c(=O)[nH]1 [6-AZAURIDINE]	> 100
COc1c(C)c2c(c(O)c1C/C=C(\C)CCC(=O)O)C(=O)OC2 [MYCOPHENOLIC ACID]	> 100
NC(=O)c1ncn([C@@H]2O[C@H](CO)[C@@H](O)[C@H]2O)n1 [RIBAVIRIN]	> 100

Tested on: not listed separately
Assay: Cytotoxicity against mock-infected african green monkey Vero 76 cells after 48 to 96 hrs by MTT assay
Type: cell-based
Conditions: chlorocebus sabaeus, mock-infected Vero 76 cells

Compound	CC50 [µM]
FC(F)(F)c1ccc2c(c1)nc(CC1CCCC1)n2C[C@@H]1CCCN2CCCC[C@H]12	> 100
c1ccc2[nH]c(CC3CCCC3)nc2c1	> 100
O=c1cnn([C@@H]2O[C@H](CO)[C@@H](O)[C@H]2O)c(=O)[nH]1 [6-AZAURIDINE]	20
COc1c(C)c2c(c(O)c1C/C=C(\C)CCC(=O)O)C(=O)OC2 [MYCOPHENOLIC ACID]	20
NC(=O)c1ncn([C@@H]2O[C@H](CO)[C@@H](O)[C@H]2O)n1 [RIBAVIRIN]	> 100

Tested on: Vesicular stomatitis virus
Assay: Antiviral activity against Vesicular stomatitis virus infected in african green monkey Vero 76 cells assessed as reduction in plaque number after 2 days by plaque reduction assay
Type: functional, organism-based
Conditions: 48 h

Compound	EC50 [µM]
FC(F)(F)c1ccc2c(c1)nc(CC1CCCC1)n2C[C@@H]1CCCN2CCCC[C@H]12	> 100
c1ccc2[nH]c(CC3CCCC3)nc2c1	> 100
O=c1cnn([C@@H]2O[C@H](CO)[C@@H](O)[C@H]2O)c(=O)[nH]1 [6-AZAURIDINE]	> 100
NC(=O)c1ncn([C@@H]2O[C@H](CO)[C@@H](O)[C@H]2O)n1 [RIBAVIRIN]	> 100

Tested on: not listed separately
Assay: Cytotoxicity against mock-infected human MT4 cells after 96 hrs by MTT assay
Type: cell-based
Conditions: not given
Method in brief: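 Exponentially growing MT-4 cells were seeded at 1 × 10^5 cells/mL in RPMI-1640 with 10% FBS and held at 37 °C, 5% CO2 with serial compound dilutions. Viability was read by MTT after 96 h. CC50 from linear regression against untreated controls.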

Compound	CC50 at 96 h [µM]
FC(F)(F)c1ccc2c(c1)nc(CC1CCCC1)n2C[C@@H]1CCCN2CCCC[C@H]12	11
c1ccc2[nH]c(CC3CCCC3)nc2c1	> 100

Tested on: not listed separately
Assay: Selectivity index, ratio of CC50 for african green monkey Vero 76 cells to EC50 for Respiratory syncytial virus
Type: toxicity, cell-based
Conditions: read-out: Ratio CC50/EC50
Method in brief: as §1

Compound	selectivity ratio
O=c1cnn([C@@H]2O[C@H](CO)[C@@H](O)[C@H]2O)c(=O)[nH]1 [6-AZAURIDINE]	16.7
COc1c(C)c2c(c(O)c1C/C=C(\C)CCC(=O)O)C(=O)OC2 [MYCOPHENOLIC ACID]	33.3
NC(=O)c1ncn([C@@H]2O[C@H](CO)[C@@H](O)[C@H]2O)n1 [RIBAVIRIN]	> 14.3

Tested on: not listed separately
Assay: Cytotoxicity against mock-infected BHK21 cells after 48 to 96 hrs by MTT assay
Type: functional
Conditions: Mesocricetus auratus, BHK-21
Method in brief: as §2

Compound	CC50 [µM]
FC(F)(F)c1ccc2c(c1)nc(CC1CCCC1)n2C[C@@H]1CCCN2CCCC[C@H]12	32
c1ccc2[nH]c(CC3CCCC3)nc2c1	> 100
O=c1cnn([C@@H]2O[C@H](CO)[C@@H](O)[C@H]2O)c(=O)[nH]1 [6-AZAURIDINE]	> 100
COc1c(C)c2c(c(O)c1C/C=C(\C)CCC(=O)O)C(=O)OC2 [MYCOPHENOLIC ACID]	> 100
NC(=O)c1ncn([C@@H]2O[C@H](CO)[C@@H](O)[C@H]2O)n1 [RIBAVIRIN]	> 100

Tested on: Respiratory syncytial virus
Assay: Antiviral activity against Respiratory syncytial virus infected in african green monkey Vero 76 cells assessed as reduction in plaque number after 5 days by plaque reduction assay
Type: functional, organism-based
Conditions: human respiratory syncytial virus, 120 h

Compound	EC50 [µM]
FC(F)(F)c1ccc2c(c1)nc(CC1CCCC1)n2C[C@@H]1CCCN2CCCC[C@H]12	> 100
c1ccc2[nH]c(CC3CCCC3)nc2c1	> 100

From ChEMBL document CHEMBL3351523 (Bioorg Med Chem, 2014)
